Laboratory results reported in ChEMBL document CHEMBL1141334, “Mirabamides A-D, depsipeptides from the sponge Siliquariaspongia mirabilis that inhibit HIV-1 fusion” (J Nat Prod, 2007).
Activity calls are given as the source filed them. The rule behind the calls is not given here. *1 amine or outer side, *2 acyl side, *3 side chain or, on linkers, in order; H or OH if unused. Where a SMILES comes first, the peptide text is derived from it. Bridges are numbered along the chain shown (N, C = ends). [ ]: non-standard residue; d: D form. The star is where a group is joined. dLeu(3R-OH) = CC(C)[C@@H](O[*:3])[C@@H](N[*:1])C(=O)[*:2]; Gln(3S,4R-Me2) = C[C@H]([C@H](N)C(=O)O)[C@@H](C)C(N)=O; dTyr(βR-OMe) = CO[C@H](c1ccc(O)cc1)[C@@H](N)C(=O)O; Pip(4S-Cl) = O=C(O)[C@@H]1C[C@@H](Cl)CCN1; X1 = CCC(C)/C=C(C)/C=C\C(O)C(C)(O)C(=O)*; Abu(3R-NH2) = C[C@@H](N)[C@H](N)C(=O)O; NMeT = CN[C@H](C(=O)O)[C@@H](C)O

Assays:
[1] = tested on: Human immunodeficiency virus 1; assay: Inhibition of HIV HXB2 in TZM-bl cells after 48 hrs by neutralization assay; type: functional, organism-based; conditions: Human immunodeficiency virus 1, HXB2, TZM-bl
Method in brief: (§1)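 Env-pseudotyped viral particles (HXB2, CXCR4-using; SF162, CCR5-using) added with varying inhibitor concentrations (in H2O or 20% EtOH in H2O) to TZM-bl cells (CD4, CXCR4, CCR5) after overnight plating at 37 °C. Luciferase luminescence (RLU) read after 48 h at 37 °C. Duplicate or triplicate, on at least two different days.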

[2] = Cytotoxicity against human TZM-bl cells after 24 hrs by MTT assay; type: functional, cell-based
Method in brief: (§2)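 MTT kit assay. Cells seeded at 2 × 10^4/well, adhered 18 h, then exposed for 3 h (fusion-assay conditions) or 24 h (neutralization-assay conditions). Medium then replaced or diluted 3-fold with fresh growth medium, followed by 72 h further culture. Viability read at A570 after MTT.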

[3] = tested on: Human immunodeficiency virus 1; assay: Inhibition of HIV SF162 in TZM-bl cells after 48 hrs by neutralization assay; type: functional, organism-based; conditions: Human immunodeficiency virus 1, SF162, TZM-bl; method in brief: as §1
Staphylococcus aureus = assay: Antimicrobial activity against Staphylococcus aureus ATCC 25923 at 25 ug per disk after 18 hrs by disk diffusion method; type: functional, organism-based
Method in brief: (§3)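 Modified disk diffusion. Bacteria: 500 µL of 24 h culture in 100 mL Antibiotic Medium 2 with 1% agar at 55 °C; C. albicans in Sabouraud dextrose agar at 55 °C. 10 mL seeded agar poured per dish, cooled 1 h. Compounds applied at 1–25 µg; zones of inhibition measured after 18 h at 37 °C.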

Bacillus subtilis [4] = assay: Antimicrobial activity against Bacillus subtilis ATCC 49343 at 5 ug per disk after 18 hrs by disk diffusion method; type: functional, organism-based; method in brief: as §3
[5] = Cytotoxicity against african green monkey BSC1 cells after 3 hrs by MTT assay; type: cell-based; conditions: chlorocebus aethiops, bsc-1, 3 h; method in brief: as §2
Escherichia coli = assay: Antimicrobial activity against Escherichia coli ATCC 8739 at 25 ug per disk after 18 hrs by disk diffusion method; type: functional, organism-based; method in brief: as §3
Candida albicans = assay: Antifungal activity against Candida albicans ATCC 90027 at 5 ug per disk after 18 hrs by disk diffusion method; type: functional; conditions: ATCC 90027, 18 h, read-out: IZ; method in brief: as §3
[6] = tested on: Human immunodeficiency virus 1; assay: Inhibition of HIV LAV in BSC1 cells after 2.5 hrs by cell fusion assay; type: functional, organism-based; conditions: Human immunodeficiency virus 1, LAV, BSC-1, 2.5 h
HCT-116 = assay: Cytotoxicity against human HCT116 cells by MTT assay; type: functional, cell-based; method in brief: as §2
Pseudomonas aeruginosa = assay: Antimicrobial activity against Pseudomonas aeruginosa ATCC 15442 at 25 ug per disk after 18 hrs by disk diffusion method; type: functional, organism-based; method in brief: as §3
Bacillus subtilis [7] = assay: Antimicrobial activity against Bacillus subtilis ATCC 49343 at 1 ug per disk after 18 hrs by disk diffusion method; type: functional; conditions: ATCC 49343, 18 h, read-out: IZ
Method in brief: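 Modified disk diffusion: 24 h bacterial culture seeded (500 µL per 100 mL) into Antibiotic Medium 2 with 1% agar at 55 °C, 10 mL poured into square dishes, cooled 1 h. Compound applied to disks (1–25 µg range tested); chloramphenicol 10 µg disk as control. Incubated 37 °C, 18 h; inhibition zone diameters measured.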

SMILES | IC50 [1] [nM] | IC50 [3] [nM] | IC50 [6] [nM] | IC50 [2] [nM] | Activity (Staphylococcus aureus) | Activity (Bacillus subtilis [4]) | Activity [5] | Activity (Escherichia coli) | zone of inhibition at 5 µg/disc (Candida albicans) [mm] | IC50 (HCT-116) [nM] | Activity (Pseudomonas aeruginosa) | zone of inhibition at 1 µg/disc (Bacillus subtilis [7]) [mm]
CCC(C)/C=C(C)/C=C\C(O)C(C)(O)C(=O)NCC(=O)N[C@H](C(=O)N[C@H](C(=O)N[C@H](C(=O)N[C@H]1C(=O)N[C@H](COC)C(=O)NCC(=O)N[C@@H](C)C(=O)N(C)[C@@H]([C@@H](C)O)C(=O)N[C@H]([C@H](OC)c2ccc(O[C@@H]3O[C@@H](C)[C@H](O)[C@@H](O)[C@H]3O)cc2)C(=O)N2CCCC[C@H]2C(=O)O[C@@H]1C(C)C)[C@@H](C)[C@@H](C)C(N)=O)[C@@H](C)N)[C@@H](C)O (stereo not given in full) [MIRABAMIDE D] | 189 | 1310 | 3900 | 3900 | inactive |  | Non-toxic | inactive |  |  | inactive | 9
CCC(C)/C=C(C)/C=C\C(O)C(C)(O)C(=O)NCC(=O)N[C@H](C(=O)N[C@H](C(=O)N[C@H](C(=O)N[C@H]1C(=O)N[C@H](COC)C(=O)NCC(=O)N[C@@H](C)C(=O)N(C)[C@@H]([C@@H](C)O)C(=O)N[C@H]([C@H](OC)c2ccc(O)cc2)C(=O)N2CC[C@H](Cl)C[C@H]2C(=O)O[C@@H]1C(C)C)[C@@H](C)[C@@H](C)C(N)=O)[C@@H](C)N)[C@@H](C)O (stereo partly drawn) [MIRABAMIDE C] (X1-GT[Abu(3R-NH2)][Gln(3S,4R-Me2)][dLeu(3R-OH)][dS](Me)GA[NMeT][dTyr(βR-OMe)][Pip(4S-Cl)]; ester 5-C) | 144 | 1010 | 1300 | 2200 | inactive |  | Non-toxic | inactive | 9 |  | inactive | 9
C/C=C(\NC(=O)[C@@H](NC(=O)CNC(=O)C(C)(O)C(O)/C=C\C(C)=C\C(C)CC)[C@@H](C)O)C(=O)N[C@H](C(=O)N[C@H]1C(=O)N[C@H](COC)C(=O)NCC(=O)N[C@@H](C)C(=O)N(C)[C@@H]([C@@H](C)O)C(=O)N[C@H]([C@H](OC)c2ccc(O[C@@H]3O[C@@H](C)[C@H](O)[C@@H](O)[C@H]3O)cc2)C(=O)N2CC[C@H](Cl)C[C@H]2C(=O)O[C@@H]1C(C)C)[C@@H](C)[C@@H](C)C(N)=O (stereo not given in full) [MIRABAMIDE B] | > 50000 | > 50000 | > 10000 |  | inactive | Active | Non-toxic | inactive | 9 |  | inactive | 

These reach a lower IC50 [6]. Values come first.

IC50 [1] [nM] | IC50 [3] [nM] | IC50 [6] [nM] | SMILES | IC50 [2] [nM] | Activity (Staphylococcus aureus) | Activity (Bacillus subtilis [4]) | Activity [5] | Activity (Escherichia coli) | zone of inhibition at 5 µg/disc (Candida albicans) [mm] | IC50 (HCT-116) [nM] | Activity (Pseudomonas aeruginosa) | zone of inhibition at 1 µg/disc (Bacillus subtilis [7]) [mm]
140 | 400 | 41 | CCC(C)/C=C(C)/C=C\C(O)C(C)(O)C(=O)NCC(=O)N[C@H](C(=O)N[C@H](C(=O)N[C@H](C(=O)N[C@H]1C(=O)N[C@H](COC)C(=O)NCC(=O)N[C@@H](C)C(=O)N(C)[C@@H]([C@@H](C)O)C(=O)N[C@H]([C@H](OC)c2ccc(O[C@@H]3O[C@@H](C)[C@H](O)[C@@H](O)[C@H]3O)cc2)C(=O)N2CC[C@H](Cl)C[C@H]2C(=O)O[C@@H]1C(C)C)[C@@H](C)[C@@H](C)C(N)=O)[C@@H](C)N)[C@@H](C)O (stereo not given in full) [MIRABAMIDE A] | 1800 | inactive | Active | Non-toxic | inactive | 9 | 2220 | inactive | 
 |  | 73 | CCC(C)/C=C(C)/C=C\C(O)C(C)(O)C(=O)NCC(=O)N[C@H](C(=O)N[C@H](C(=O)N[C@H](C(=O)N[C@H]1C(=O)N[C@H](COC)C(=O)NCC(=O)N[C@@H](C)C(=O)N(C)[C@@H]([C@@H](C)O)C(=O)N[C@H]([C@H](OC)c2ccc(O)cc2)C(=O)N2CCCC[C@H]2C(=O)O[C@@H]1C(C)C)[C@@H](C)[C@@H](C)C(N)=O)[C@@H](C)N)[C@@H](C)O (stereo not given in full) [PAPUAMIDE A] |  | inactive |  | Non-toxic | inactive |  | 3500 | inactive | 
